Results from ChEMBL document CHEMBL4819134, “Design, synthesis and biological evaluation of imidazopyridazine derivatives containing isoquinoline group as potent MNK1/2 inhibitors” (Bioorg Med Chem, 2021).

Legend:
[1] = target: T1, MAP kinase-interacting serine/threonine-protein kinase 1 (Homo sapiens, UniProt Q9BUB5); settings: Sf21, dose 500.0 nM, time 50.0 min
Target sequence in this assay (Q9BUB5 whole entry, looked up): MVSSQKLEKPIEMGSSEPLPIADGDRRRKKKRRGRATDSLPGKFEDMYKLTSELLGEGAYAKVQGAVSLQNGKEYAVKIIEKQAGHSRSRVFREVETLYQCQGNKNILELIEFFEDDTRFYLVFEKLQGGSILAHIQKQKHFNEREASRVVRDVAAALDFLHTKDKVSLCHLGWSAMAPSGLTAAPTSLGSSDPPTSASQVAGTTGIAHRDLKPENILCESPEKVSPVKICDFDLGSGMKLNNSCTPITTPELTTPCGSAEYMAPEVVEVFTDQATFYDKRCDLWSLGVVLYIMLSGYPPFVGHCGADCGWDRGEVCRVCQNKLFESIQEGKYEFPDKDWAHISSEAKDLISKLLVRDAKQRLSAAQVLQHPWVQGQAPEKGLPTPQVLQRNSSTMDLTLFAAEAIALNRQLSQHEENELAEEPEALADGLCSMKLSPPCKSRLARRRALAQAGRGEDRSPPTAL

[2] = target: T2, MAP kinase-interacting serine/threonine-protein kinase 2 (Homo sapiens, UniProt Q9HBH9); settings: Sf21, dose 500.0 nM, time 50.0 min
Target sequence in this assay (Q9HBH9 whole entry, looked up, the tested form may be a part): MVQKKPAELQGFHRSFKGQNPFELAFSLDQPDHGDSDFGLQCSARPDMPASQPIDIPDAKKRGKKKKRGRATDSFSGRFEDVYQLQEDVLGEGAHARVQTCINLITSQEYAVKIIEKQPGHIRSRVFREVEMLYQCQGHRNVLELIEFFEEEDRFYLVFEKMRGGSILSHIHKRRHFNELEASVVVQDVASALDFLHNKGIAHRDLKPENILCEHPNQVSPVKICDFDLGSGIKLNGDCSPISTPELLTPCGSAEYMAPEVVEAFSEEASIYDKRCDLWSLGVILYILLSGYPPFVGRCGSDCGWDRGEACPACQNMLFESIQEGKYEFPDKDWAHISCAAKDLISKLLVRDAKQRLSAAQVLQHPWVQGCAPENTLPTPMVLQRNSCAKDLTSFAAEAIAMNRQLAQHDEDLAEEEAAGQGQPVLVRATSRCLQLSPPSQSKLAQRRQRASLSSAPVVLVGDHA

[3] = target: T1, MAP kinase-interacting serine/threonine-protein kinase 1; experiment: Inhibition of N-terminal GST-fused human full length recombinant MNK1 (1 to 424 residues) expressed in baculovirus-infected Sf21 cells using TATKSGSTTKNR as substrate preincubated with enzyme and substrate for 10 mins followed by ATP addition and measured after 40 mins by ADP-glo luminescence assay
Target sequence in this assay (Q9BUB5 whole entry): as the sequence (Q9BUB5 whole entry, looked up) above

[4] = target: T2, MAP kinase-interacting serine/threonine-protein kinase 2; experiment: Inhibition of N-terminal GST-fused human full length recombinant MNK2 (1 to 465 residues) expressed in baculovirus-infected Sf21 cells using TATKSGSTTKNR as substrate preincubated with enzyme and substrate for 10 mins followed by ATP addition and measured after 40 mins by ADP-glo luminescence assay
Target sequence in this assay (Q9HBH9 whole entry, the tested form may be a part): as the sequence (Q9HBH9 whole entry, looked up, the tested form may be a part) above

TMD8 [5] = experiment: Antiproliferative activity against human TMD8 cells assessed as reduction in cell viability incubated for 72 hrs by MTT assay; assay type: functional, cell-based; settings: TMD8, 72 h
Summary of the method: (§1)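 Lymphoma cells seeded and grown 12 h, then exposed to serial compound concentrations in medium with 1‰ DMSO, each in triplicate, for 72 h. DMSO-only control. Viability read by MTT and normalized to DMSO control. IC50 derived by Logit method, mean ± SD of three independent determinations.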

DOHH-2 = experiment: Antiproliferative activity against human DOHH-2 cells assessed as reduction in cell viability incubated for 72 hrs by MTT assay; assay type: functional, cell-based; settings: DOHH-2, 72 h
Summary of the method: as §1

TMD8 [6] = experiment: Induction of apoptosis in human TMD8 cells assessed as early apoptotic cells at 0.5 uM incubated for 24 hrs by AnnexinV-FITC/PE staining based flow cytometry (reference value: 4.35%); assay type: functional
Summary of the method: (§2)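 TMD-8 cells seeded at 1 × 10^5 per 2 mL well and treated 24 h at 0.25, 0.5 or 1 μM, with DMSO control. Cells washed twice in cold PBS and resuspended in binding buffer. Stained with annexin V-FITC for 15 min, then PI for 5 min, both at 37 °C in the dark. Analysed by flow cytometry.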

TMD8 [7] = experiment: Induction of apoptosis in human TMD8 cells assessed as viable cells at 0.5 uM incubated for 24 hrs by AnnexinV-FITC/PE staining based flow cytometry (reference value: 94.2%); assay type: functional; settings: read-out: Activity
Summary of the method: as §2

TMD8 [8] = experiment: Induction of apoptosis in human TMD8 cells assessed as necrotic cells at 0.25 uM incubated for 24 hrs by AnnexinV-FITC/PE staining based flow cytometry (reference value: 0%); assay type: functional
Summary of the method: as §2

TMD8 [9] = experiment: Induction of apoptosis in human TMD8 cells assessed as late apoptotic cells at 0.25 uM incubated for 24 hrs by AnnexinV-FITC/PE staining based flow cytometry (reference value: 1.44%); assay type: functional
Summary of the method: as §2

TMD8 [10] = experiment: Induction of apoptosis in human TMD8 cells assessed as early apoptotic cells at 0.25 uM incubated for 24 hrs by AnnexinV-FITC/PE staining based flow cytometry (reference value: 4.35%); assay type: functional
Summary of the method: as §2

[11] = target: Tyrosine-protein kinase BTK (Homo sapiens) (UniProt Q06187); experiment: Inhibition of BTK (unknown origin) at 500 nM
Chain of Tyrosine-protein kinase BTK (Homo sapiens) (Q06187 whole entry): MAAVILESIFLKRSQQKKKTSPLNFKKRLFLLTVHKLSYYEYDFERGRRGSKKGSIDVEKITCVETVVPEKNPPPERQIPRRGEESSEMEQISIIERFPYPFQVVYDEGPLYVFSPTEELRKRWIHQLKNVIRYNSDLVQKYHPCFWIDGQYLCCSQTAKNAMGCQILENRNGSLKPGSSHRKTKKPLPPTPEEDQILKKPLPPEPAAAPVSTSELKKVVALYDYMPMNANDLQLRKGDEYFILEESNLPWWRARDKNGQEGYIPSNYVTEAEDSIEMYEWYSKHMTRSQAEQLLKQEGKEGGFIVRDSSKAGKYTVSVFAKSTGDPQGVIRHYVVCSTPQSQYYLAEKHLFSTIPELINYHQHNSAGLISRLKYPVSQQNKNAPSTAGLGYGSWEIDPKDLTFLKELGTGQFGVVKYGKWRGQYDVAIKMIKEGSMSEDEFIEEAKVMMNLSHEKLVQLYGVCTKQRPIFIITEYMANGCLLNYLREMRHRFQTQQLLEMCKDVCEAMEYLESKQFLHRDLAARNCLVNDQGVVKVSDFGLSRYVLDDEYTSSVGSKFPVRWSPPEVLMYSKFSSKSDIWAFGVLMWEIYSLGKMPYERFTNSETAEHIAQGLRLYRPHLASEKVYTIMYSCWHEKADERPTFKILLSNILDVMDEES

[12] = target: Cyclin-dependent kinase 1 (Homo sapiens) (UniProt P06493); experiment: Inhibition of CDK1 (unknown origin) at 500 nM
Chain of Cyclin-dependent kinase 1 (Homo sapiens) (P06493 whole entry, looked up): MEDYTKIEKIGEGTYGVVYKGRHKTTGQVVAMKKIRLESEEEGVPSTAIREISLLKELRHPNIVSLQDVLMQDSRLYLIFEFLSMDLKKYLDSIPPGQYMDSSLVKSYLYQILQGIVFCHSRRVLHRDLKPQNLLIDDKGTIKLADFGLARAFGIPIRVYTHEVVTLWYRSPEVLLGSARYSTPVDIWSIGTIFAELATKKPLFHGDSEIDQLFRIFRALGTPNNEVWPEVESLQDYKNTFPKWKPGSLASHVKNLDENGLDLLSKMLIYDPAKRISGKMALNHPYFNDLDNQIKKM

[13] = target: T3, Interleukin-1 receptor-associated kinase 4 (Homo sapiens) (UniProt Q9NWZ3); experiment: Inhibition of IRAK4 (unknown origin) at 500 nM
T3 sequence (whole entry): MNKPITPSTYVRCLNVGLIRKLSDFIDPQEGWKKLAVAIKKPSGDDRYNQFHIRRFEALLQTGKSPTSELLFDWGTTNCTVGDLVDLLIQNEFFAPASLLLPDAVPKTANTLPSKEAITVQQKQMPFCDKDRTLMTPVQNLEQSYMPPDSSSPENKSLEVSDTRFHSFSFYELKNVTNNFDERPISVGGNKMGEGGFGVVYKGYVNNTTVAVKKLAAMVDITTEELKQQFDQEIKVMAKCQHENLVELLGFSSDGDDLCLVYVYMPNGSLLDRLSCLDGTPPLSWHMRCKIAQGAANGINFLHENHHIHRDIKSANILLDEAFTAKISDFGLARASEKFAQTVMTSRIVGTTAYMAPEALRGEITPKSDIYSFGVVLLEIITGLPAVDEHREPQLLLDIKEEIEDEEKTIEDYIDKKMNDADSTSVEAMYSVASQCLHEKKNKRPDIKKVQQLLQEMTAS

[14] = target: AMP-activated protein kinase, AMPK (Homo sapiens) (UniProt P54646+O43741+P54619+Q9UGJ0+Q9Y478+Q13131+Q9UGI9); experiment: Inhibition of AMPK (unknown origin) at 500 nM; assay type: protein-complex assay
[15] = target: Tyrosine-protein kinase JAK1 (Homo sapiens) (UniProt P23458); experiment: Inhibition of JAK1 (unknown origin) at 500 nM
Chain of Tyrosine-protein kinase JAK1 (Homo sapiens) (P23458 whole entry): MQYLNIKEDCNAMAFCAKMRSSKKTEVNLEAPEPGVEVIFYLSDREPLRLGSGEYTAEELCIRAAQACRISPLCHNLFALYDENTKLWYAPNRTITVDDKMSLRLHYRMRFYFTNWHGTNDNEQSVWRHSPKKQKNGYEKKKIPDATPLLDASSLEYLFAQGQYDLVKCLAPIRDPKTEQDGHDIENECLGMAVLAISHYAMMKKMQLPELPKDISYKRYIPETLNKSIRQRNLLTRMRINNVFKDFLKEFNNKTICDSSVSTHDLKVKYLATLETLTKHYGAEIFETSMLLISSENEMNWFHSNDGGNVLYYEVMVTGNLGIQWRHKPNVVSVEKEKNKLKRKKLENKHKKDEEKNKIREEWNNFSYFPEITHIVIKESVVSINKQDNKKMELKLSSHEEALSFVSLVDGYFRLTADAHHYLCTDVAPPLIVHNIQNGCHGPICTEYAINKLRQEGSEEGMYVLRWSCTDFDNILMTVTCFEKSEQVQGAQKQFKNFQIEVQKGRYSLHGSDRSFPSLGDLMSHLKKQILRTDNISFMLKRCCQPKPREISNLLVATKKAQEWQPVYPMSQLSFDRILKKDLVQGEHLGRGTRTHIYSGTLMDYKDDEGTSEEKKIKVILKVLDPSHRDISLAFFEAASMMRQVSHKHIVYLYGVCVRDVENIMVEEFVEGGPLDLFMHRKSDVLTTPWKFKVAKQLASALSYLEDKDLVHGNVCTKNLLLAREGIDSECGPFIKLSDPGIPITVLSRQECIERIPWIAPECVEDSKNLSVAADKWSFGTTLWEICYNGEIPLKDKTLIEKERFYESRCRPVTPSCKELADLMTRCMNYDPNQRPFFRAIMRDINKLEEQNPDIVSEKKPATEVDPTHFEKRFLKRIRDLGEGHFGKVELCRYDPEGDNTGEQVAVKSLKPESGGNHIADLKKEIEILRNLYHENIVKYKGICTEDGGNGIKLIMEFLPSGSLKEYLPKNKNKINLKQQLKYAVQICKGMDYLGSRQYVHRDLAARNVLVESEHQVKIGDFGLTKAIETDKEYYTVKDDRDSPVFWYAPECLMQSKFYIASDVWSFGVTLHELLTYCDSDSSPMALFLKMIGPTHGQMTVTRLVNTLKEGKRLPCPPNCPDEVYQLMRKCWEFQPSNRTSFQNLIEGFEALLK

[16] = target: Macrophage colony-stimulating factor 1 receptor (Homo sapiens) (UniProt P07333); experiment: Inhibition of CSF1R (unknown origin) at 500 nM
Chain of Macrophage colony-stimulating factor 1 receptor (Homo sapiens) (P07333 whole entry): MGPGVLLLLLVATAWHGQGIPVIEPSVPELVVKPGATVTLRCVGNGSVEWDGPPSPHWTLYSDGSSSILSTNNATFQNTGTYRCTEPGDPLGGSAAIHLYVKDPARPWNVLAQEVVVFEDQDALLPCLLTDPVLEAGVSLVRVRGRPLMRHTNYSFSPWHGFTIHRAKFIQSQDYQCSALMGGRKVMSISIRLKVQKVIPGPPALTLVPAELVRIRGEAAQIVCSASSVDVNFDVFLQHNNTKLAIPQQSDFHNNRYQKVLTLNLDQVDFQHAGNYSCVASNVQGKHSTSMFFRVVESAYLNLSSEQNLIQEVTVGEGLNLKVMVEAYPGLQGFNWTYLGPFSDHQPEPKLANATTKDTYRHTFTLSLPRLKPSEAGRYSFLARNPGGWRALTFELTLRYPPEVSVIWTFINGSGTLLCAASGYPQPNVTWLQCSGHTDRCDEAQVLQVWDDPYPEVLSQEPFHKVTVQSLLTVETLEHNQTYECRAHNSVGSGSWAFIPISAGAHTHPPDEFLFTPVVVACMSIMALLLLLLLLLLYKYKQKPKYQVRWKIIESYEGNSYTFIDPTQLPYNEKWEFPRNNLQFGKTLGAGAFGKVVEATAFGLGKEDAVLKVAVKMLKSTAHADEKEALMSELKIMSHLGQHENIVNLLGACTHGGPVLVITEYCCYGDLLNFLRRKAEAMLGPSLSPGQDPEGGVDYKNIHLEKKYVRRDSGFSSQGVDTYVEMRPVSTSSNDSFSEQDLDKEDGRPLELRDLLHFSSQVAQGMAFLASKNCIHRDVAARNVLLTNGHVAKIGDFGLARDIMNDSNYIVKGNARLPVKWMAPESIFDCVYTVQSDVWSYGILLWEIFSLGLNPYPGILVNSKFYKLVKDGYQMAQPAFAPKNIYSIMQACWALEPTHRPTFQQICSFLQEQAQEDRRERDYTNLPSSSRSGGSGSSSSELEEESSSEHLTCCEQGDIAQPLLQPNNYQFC

TMD8 [17] = experiment: Induction of apoptosis in human TMD8 cells assessed as viable cells at 0.25 uM incubated for 24 hrs by AnnexinV-FITC/PE staining based flow cytometry (reference value: 94.2%); assay type: functional; settings: read-out: Activity
Summary of the method: as §2

TMD8 [18] = experiment: Induction of apoptosis in human TMD8 cells assessed as late apoptotic cells at 0.5 uM incubated for 24 hrs by AnnexinV-FITC/PE staining based flow cytometry (reference value: 1.44%); assay type: functional
Summary of the method: as §2

TMD8 [19] = experiment: Induction of apoptosis in human TMD8 cells assessed as necrotic cells at 0.5 uM incubated for 24 hrs by AnnexinV-FITC/PE staining based flow cytometry (reference value: 0%); assay type: functional
Summary of the method: as §2

TMD8 [20] = experiment: Induction of apoptosis in human TMD8 cells assessed as viable cells at 1 uM incubated for 24 hrs by AnnexinV-FITC/PE staining based flow cytometry (reference value: 94.2%); assay type: functional; settings: read-out: Activity
Summary of the method: as §2

TMD8 [21] = experiment: Induction of apoptosis in human TMD8 cells assessed as early apoptotic cells at 1 uM incubated for 24 hrs by AnnexinV-FITC/PE staining based flow cytometry (reference value: 4.35%); assay type: functional
Summary of the method: as §2

TMD8 [22] = experiment: Induction of apoptosis in human TMD8 cells assessed as late apoptotic cells at 1 uM incubated for 24 hrs by AnnexinV-FITC/PE staining based flow cytometry (reference value: 1.44%); assay type: functional
Summary of the method: as §2

TMD8 [23] = experiment: Induction of apoptosis in human TMD8 cells assessed as necrotic cells at 1 uM incubated for 24 hrs by AnnexinV-FITC/PE staining based flow cytometry (reference value: 0%); assay type: functional
Summary of the method: as §2

| SMILES | inhibition [1] [%] | inhibition [2] [%] | IC50 [3] [nM] | IC50 [4] [nM] | IC50 (TMD8 [5]) [nM] | IC50 (DOHH-2) [nM] | further results |
| --- | --- | --- | --- | --- | --- | --- | --- |
| O=C(c1ccc(-c2ccc3ncc(-c4cnc5ccccc5c4)n3c2)cc1)N1CCC(N2CCCCC2)CC1 | 71 | 48.8 | – | – | – | – | – |
| O=C(c1ccc(-c2ccc3ncc(-c4ccc5cnccc5c4)n3c2)cc1)N1CCC(N2CCCCC2)CC1 | 92.9 | 74.7 | 2.4 | 1.5 | 4010 | 3820 | – |
| N[C@H]1CCCN(C(=O)c2ccc(-c3cn4c(-c5ccc6cnccc6c5)cnc4cn3)cc2)C1 | – | – | 27.3 | 19.4 | 2560 | 5190 | – |
| N[C@H]1CCCN(C(=O)c2ccc(-c3ccc4ncc(-c5ccc6cnccc6c5)n4c3)cc2)C1 | – | – | 2.5 | 2.5 | 3460 | 6730 | – |
| O=C(c1ccc(-c2ccc3ncc(-c4cnc5ccccc5c4)n3c2)cc1)N1CCC(N2CCOCC2)CC1 | 40.6 | 18.7 | – | – | – | – | – |
| N[C@H]1CCCN(C(=O)c2ccc(-c3ccc4ncc(-c5ccc6cnccc6c5)n4n3)cc2)C1 | 103 | 97.3 | 2.3 | 3.4 | 390 | 409 | Activity (TMD8 [6]): 9.42%; viability at 0.5 µM (TMD8 [7]): 44.6%; Activity (TMD8 [8]): 0%; Activity (TMD8 [9]): 19.8%; Activity (TMD8 [10]): 30%; inhibition [11]: 4.1%; inhibition [12]: 5.01%; inhibition [13]: 22.3%; inhibition [14]: 10.2%; inhibition [15]: 6.5%; inhibition [16]: 11.6%; viability at 0.25 µM (TMD8 [17]): 50.2%; Activity (TMD8 [18]): 45.9%; Activity (TMD8 [19]): 0.037%; viability at 1 µM (TMD8 [20]): 12.5%; Activity (TMD8 [21]): 9.3%; Activity (TMD8 [22]): 78.2%; Activity (TMD8 [23]): 0% |
| NC1CCN(C(=O)c2ccc(-c3ccc4ncc(-c5ccc6cnccc6c5)n4c3)cc2)CC1 | – | – | 5.2 | 16.8 | 2060 | 8300 | – |
| N[C@@H]1CCCN(C(=O)c2ccc(-c3ccc4ncc(-c5ccc6cnccc6c5)n4n3)cc2)C1 | – | – | 9.4 | 6.6 | 2420 | 400 | – |
| N#Cc1ccc(-c2cnc3ccc(-c4ccc(C(=O)N5CCOCC5)cc4)cn23)cc1 [TINODASERTIB] | – | – | – | – | 2140 | 1620 | – |
| NC1CCN(C(=O)c2ccc(-c3ccc4ncc(-c5ccc6cnccc6c5)n4n3)cc2)CC1 | – | – | 14.5 | 15.7 | 2080 | 541 | – |
| N[C@@H]1CCCN(C(=O)c2ccc(-c3ccc4ncc(-c5ccc6cnccc6c5)n4c3)cc2)C1 | – | – | 7.7 | 8.9 | 2300 | 6280 | – |
| O=C(c1ccc(-c2ccc3ncc(-c4ccc5cnccc5c4)n3c2)cc1)N1CCNCC1 | 98.7 | 77.7 | 9.4 | 2.9 | 6640 | 8680 | – |
| N[C@@H]1CCCN(C(=O)c2ccc(-c3cn4c(-c5ccc6cnccc6c5)cnc4cn3)cc2)C1 | – | – | 42 | 26.7 | 3100 | 3250 | – |

Continued, in another order:

| inhibition [1] [%] | inhibition [2] [%] | IC50 [3] [nM] | IC50 [4] [nM] | SMILES | IC50 (TMD8 [5]) [nM] | IC50 (DOHH-2) [nM] | further results |
| --- | --- | --- | --- | --- | --- | --- | --- |
| 93.7 | 106 | 7 | 25.7 | O=C(c1ccc(-c2ccc3ncc(-c4ccc5cnccc5c4)n3c2)cc1)N1CCOCC1 | – | – | – |
| 49.8 | 34.9 | – | – | O=C(c1ccc(-c2ccc3ncc(-c4ccc5ncccc5c4)n3c2)cc1)N1CCC(N2CCOCC2)CC1 | – | – | – |
| 70.7 | 68.1 | 67.6 | 51.2 | O=C(c1ccc(-c2ccc3ncc(-c4cnc5ccccc5c4)n3c2)cc1)N1CCNCC1 | – | – | – |
| 74.7 | 64 | 371 | 216 | O=C(c1ccc(-c2ccc3ncc(-c4ccc5ncccc5c4)n3c2)cc1)N1CCOCC1 | – | – | – |
| 87.8 | 77.7 | 4 | 3.2 | O=C(c1ccc(-c2ccc3ncc(-c4ccc5cnccc5c4)n3c2)cc1)N1CCC(N2CCOCC2)CC1 | 4260 | 7550 | – |
| 73.5 | 49.9 | – | – | O=C(c1ccc(-c2ccc3ncc(-c4ccc5ncccc5c4)n3c2)cc1)N1CCNCC1 | – | – | – |
| – | – | 32.1 | 18.5 | NC1CCN(C(=O)c2ccc(-c3cn4c(-c5ccc6cnccc6c5)cnc4cn3)cc2)CC1 | 7570 | 12000 | – |
| 62.8 | 2.41 | – | – | O=C(c1ccc(-c2ccc3ncc(-c4ccc5ncccc5c4)n3c2)cc1)N1CCC(N2CCCCC2)CC1 | – | – | – |
| 71 | 21 | 154 | 636 | O=C(c1ccc(-c2ccc3ncc(-c4cnc5ccccc5c4)n3c2)cc1)N1CCOCC1 | – | – | – |
